Measurements: ChEMBL document CHEMBL3286245, “Synthesis and antitumor activity of pyrido [2,3-d]pyrimidine and pyrido[2,3-d] [1,2,4]triazolo[4,3-a]pyrimidine derivatives that induce apoptosis through G1 cell-cycle arrest” (Eur J Med Chem, 2014)
Activity calls are given as the source filed them. The calls are words filed in the database; no cut-off is given here.

Key:
PC-3 [1] = experiment: Cytotoxicity against human PC3 cells after 48 hrs by sulforhodamine B assay; format: functional, cell-based; conditions: PC-3, 48 h
How it was run: (§1)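 Exponentially growing cells harvested with 0.25% trypsin-EDTA, seeded at 1000–2000 cells/well in supplemented DMEM, left 24 h, then exposed 48 h to a concentration series; 5-fluorouracil as reference. Fixed with 10% TCA 1 h at 4 °C, stained 10 min with 0.4% SRB in 1% acetic acid, dye solubilized in Tris-HCl, OD read at 564 nm. IC50 from Boltzmann sigmoidal nonlinear fit; means of at least three experiments.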

A549 [2] = experiment: Cytotoxicity against human A549 cells after 48 hrs by sulforhodamine B assay; format: functional, cell-based; conditions: A549, 48 h; how it was run: as §1
PC-3 [3] = experiment: Induction of apoptosis in human PC3 cells assessed as condensed and fragmented chromatin at IC50 after 48 hrs by acridine orange/ethidium bromide staining-based fluorescence microscopic analysis; format: functional, cell-based
MCF7 = experiment: Cytotoxicity against human MCF7 cells after 48 hrs by sulforhodamine B assay; format: functional, cell-based; conditions: MCF7, 48 h; how it was run: as §1
PC-3 [4] = experiment: Induction of apoptosis in human PC3 cells assessed as wrinkled cells at IC50 after 24 hrs by acridine orange/ethidium bromide staining-based fluorescence microscopic analysis; format: functional, cell-based
[5] = target: Cyclin-dependent kinase 4/cyclin D1 (Homo sapiens) (UniProt P11802+P24385); experiment: Inhibition of CDK4/cyclin D1 (unknown origin) at 10 uM after 20 to 30 mins by scintillation counting analysis relative to control; format: protein-complex assay
PC-3 [6] = experiment: Induction of apoptosis in human PC3 cells assessed as increase in caspase-3 level at IC50 uM after 48 hrs by sandwich enzyme immunoassay relative to control; format: functional
PC-3 [7] = experiment: Cell cycle arrest in human PC3 cells assessed as reduction in accumulation at S phase at IC50 after 24 hrs by propidium iodide staining-based flow cytometric analysis; format: functional
PC-3 [8] = experiment: Induction of apoptosis in human PC3 cells assessed as condensed and fragmented chromatin at IC50 after 24 hrs by acridine orange/ethidium bromide staining-based fluorescence microscopic analysis; format: functional, cell-based
PC-3 [9] = experiment: Cell cycle arrest in human PC3 cells assessed as accumulation at G0/G1 phase at IC50 after 24 hrs by propidium iodide staining-based flow cytometric analysis; format: functional
[10] = target: T1, CDK6/cyclin D1 (Homo sapiens) (UniProt P24385+Q00534); experiment: Inhibition of CDK6/cyclin D1 (unknown origin) at 1 uM after 20 to 30 mins by scintillation counting analysis relative to control; format: protein-complex assay
PC-3 [11] = experiment: Upregulation of p21 protein level in human PC3 cells at IC50 after 48 hrs by Western blotting analysis relative to control; format: functional
PC-3 [12] = experiment: Upregulation of p21 protein level in human PC3 cells at IC50 after 48 hrs by immunocytochemical analysis; format: functional, cell-based
PC-3 [13] = experiment: Induction of apoptosis in human PC3 cells assessed as increase in caspase-3 level at IC50 uM after 24 hrs by sandwich enzyme immunoassay relative to control; format: functional
PC-3 [14] = experiment: Cell cycle arrest in human PC3 cells assessed as increase in accumulation at pre-G phase at IC50 after 48 hrs by propidium iodide staining-based flow cytometric analysis; format: functional
[15] = target: T1, CDK6/cyclin D1 (Homo sapiens); experiment: Inhibition of CDK6/cyclin D1 (unknown origin) at 10 uM after 20 to 30 mins by scintillation counting analysis relative to control; format: protein-complex assay
A549 [16] = experiment: Ratio of 5-fluorouracil IC50 to compound IC50 for human A549 cells; format: functional
PC-3 [17] = experiment: Cell cycle arrest in human PC3 cells assessed as reduction in accumulation at G2/M phase at IC50 after 24 hrs by propidium iodide staining-based flow cytometric analysis; format: functional
HepG2 = experiment: Cytotoxicity against human HepG2 cells after 48 hrs by sulforhodamine B assay; format: functional, cell-based; conditions: HepG2, 48 h; how it was run: as §1

Structure (SMILES) | IC50 (PC-3 [1]) [µM] | IC50 (A549 [2]) [µM] | other results
CCOC(=O)c1nn(-c2ccc(S(N)(=O)=O)cc2)c2nc3nc(-c4cccs4)cc(-c4ccccc4)c3c(=O)n12 | 7.15 | 16.4 | –
O=c1[nH]c(N/N=C/c2ccc(Cl)cc2)nc2nc(-c3cccs3)cc(-c3ccccc3)c12 | 23.8 | 40.8 | –
CCOC(=O)c1nn(-c2ccc(Cl)cc2)c2nc3nc(-c4cccs4)cc(-c4ccccc4)c3c(=O)n12 | 37.4 | 72.6 | –
O=c1[nH][nH]c2nc3nc(-c4cccs4)cc(-c4ccccc4)c3c(=O)n12 | 12.7 | 14.7 | –
CC(=O)c1nn(-c2ccc(Cl)cc2)c2nc3nc(-c4cccs4)cc(-c4ccccc4)c3c(=O)n12 | 22.9 | 30.6 | –
Cc1ccc(/C=N/Nc2nc3nc(-c4cccs4)cc(-c4ccccc4)c3c(=O)[nH]2)cc1 | 0.63 | 56.6 | –
CCOC(=O)c1nn(-c2ccc(C)cc2)c2nc3nc(-c4cccs4)cc(-c4ccccc4)c3c(=O)n12 | 33.3 | 37.8 | –
CC(=O)c1nn(-c2ccccc2)c2nc3nc(-c4cccs4)cc(-c4ccccc4)c3c(=O)n12 | 32.3 | 58.3 | –
CC(=O)c1nn(-c2ccc(F)cc2)c2nc3nc(-c4cccs4)cc(-c4ccccc4)c3c(=O)n12 | 35.9 | 39.1 | –
COc1ccc(/C=N/Nc2nc3nc(-c4cccs4)cc(-c4ccccc4)c3c(=O)[nH]2)cc1 | 18.2 | 18.7 | –
O=c1[nH]c(N/N=C/c2ccc(F)cc2)nc2nc(-c3cccs3)cc(-c3ccccc3)c12 | 1.54 | 3.36 | –
CC(=O)c1nn(-c2ccc(S(N)(=O)=O)cc2)c2nc3nc(-c4cccs4)cc(-c4ccccc4)c3c(=O)n12 | 0.36 | 0.41 | Activity (PC-3 [3]): Active; IC50 (MCF7): 38 µM; Activity (PC-3 [4]): Active; inhibition [5]: 5%; fold change (FC) (PC-3 [6]): 2; Activity (PC-3 [7]): Active; Activity (PC-3 [8]): Active; Activity (PC-3 [9]): Active; inhibition [10]: 2%; fold change (FC) (PC-3 [11]): 1.7; Activity (PC-3 [12]): Active; fold change (FC) (PC-3 [13]): 1.5; Activity (PC-3 [14]): Active; inhibition [15]: 1%; Ratio IC50 (A549 [16]): 10; Activity (PC-3 [17]): Active; IC50 (HepG2): 56.6 µM
O=c1[nH]cc(F)c(=O)[nH]1 [FLUOROURACIL] | 12 | 4.21 | –
Cc1n[nH]c2nc3nc(-c4cccs4)cc(-c4ccccc4)c3c(=O)n12 | 83.9 | 55.5 | –
COc1ccc(-n2nc(C(C)=O)n3c(=O)c4c(-c5ccccc5)cc(-c5cccs5)nc4nc23)cc1 | 19.5 | 24.6 | –
O=c1c2c(-c3ccccc3)cc(-c3cccs3)nc2nc2[nH][nH]c(=S)n12 | 32.4 | 54.1 | –
Nc1n[nH]c2nc3nc(-c4cccs4)cc(-c4ccccc4)c3c(=O)n12 | 12.3 | 43.7 | –
O=c1c2c(-c3ccccc3)cc(-c3cccs3)nc2nc2[nH]ncn12 | 11.7 | 21.7 | –
CC(=O)c1nn(-c2ccc(C)cc2)c2nc3nc(-c4cccs4)cc(-c4ccccc4)c3c(=O)n12 | 16.9 | 19.3 | –
O=c1[nH]c(N/N=C/c2ccccc2)nc2nc(-c3cccs3)cc(-c3ccccc3)c12 | 26.8 | 32.1 | –
CCOC(=O)c1nn(-c2ccccc2)c2nc3nc(-c4cccs4)cc(-c4ccccc4)c3c(=O)n12 | 33.6 | 26.6 | –
